Source: ChEMBL document CHEMBL1781875, “Chemoenzymatic synthesis with lipase catalyzed resolution and evaluation of antitumor activity of (R/S)-2-[2-hydroxy-3-(4-phenylpiperazin-1-yl)propyl]-1H-pyrrolo[3,4-b]quinolin-3(2H)-one” (Eur J Med Chem, 2011)

Experiments:
SK-N-SH [1] = assay: Cytotoxicity against human SK-N-SH cells assessed as cell viability at 10 uM after 48 hrs by MTT assay relative to untreated control; type: functional; details: read-out: Activity
Method in brief: (§1)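 Exponentially growing cells seeded at 2.0 × 10⁴ per well in 24-well plates, drug-treated in triplicate for 48 h at 37 °C under 5% CO₂. MTT in RPMI-1640 was added, followed by 2–3 h at 37 °C. Formazan was dissolved in DMSO and OD read at 540 nm. Viability is given as % of untreated cells (100%), mean ± SEM of three determinations.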

A549 [2] = assay: Cytotoxicity against human A549 cells assessed as cell viability at 10 uM after 48 hrs by MTT assay relative to untreated control; type: functional; details: A549, 48 h, read-out: Activity; method in brief: as §1
SK-N-SH [3] = assay: Cytotoxicity against human SK-N-SH cells assessed as cell viability at 25 uM after 48 hrs by MTT assay relative to untreated control; type: functional; details: read-out: Activity; method in brief: as §1
A549 [4] = assay: Cytotoxicity against human A549 cells assessed as cell viability at 25 uM after 48 hrs by MTT assay relative to untreated control; type: functional; details: A549, 48 h, read-out: Activity; method in brief: as §1
SK-N-SH [5] = assay: Cytotoxicity against human SK-N-SH cells assessed as cell viability at 50 uM after 48 hrs by MTT assay relative to untreated control; type: functional; details: read-out: Activity; method in brief: as §1
A549 [6] = assay: Cytotoxicity against human A549 cells assessed as cell viability at 50 uM after 48 hrs by MTT assay relative to untreated control; type: functional; details: A549, 48 h, read-out: Activity; method in brief: as §1
SK-N-SH [7] = assay: Cytotoxicity against human SK-N-SH cells assessed as inhibition of cell growth after 48 hrs by MTT assay; type: functional, cell-based; method in brief: as §1
A549 [8] = assay: Cytotoxicity against human A549 cells assessed as inhibition of cell growth after 48 hrs by MTT assay; type: functional, cell-based; details: A549, 48 h; method in brief: as §1
SK-N-SH [9] = assay: Cytotoxicity against human SK-N-SH cells assessed as cell viability at 0.1 uM after 48 hrs by MTT assay relative to untreated control; type: functional; details: read-out: Activity; method in brief: as §1
A549 [10] = assay: Cytotoxicity against human A549 cells assessed as cell viability at 0.1 uM after 48 hrs by MTT assay relative to untreated control; type: functional; details: A549, 48 h, read-out: Activity; method in brief: as §1
SK-N-SH [11] = assay: Cytotoxicity against human SK-N-SH cells assessed as cell viability at 1 uM after 48 hrs by MTT assay relative to untreated control; type: functional; details: read-out: Activity; method in brief: as §1
A549 [12] = assay: Cytotoxicity against human A549 cells assessed as cell viability at1 uM after 48 hrs by MTT assay relative to untreated control; type: functional; method in brief: as §1
SK-N-SH [13] = assay: Cytotoxicity against human SK-N-SH cells assessed as cell viability at 5 uM after 48 hrs by MTT assay relative to untreated control; type: functional; details: read-out: Activity; method in brief: as §1
A549 [14] = assay: Cytotoxicity against human A549 cells assessed as cell viability at 5 uM after 48 hrs by MTT assay relative to untreated control; type: functional; details: A549, 48 h, read-out: Activity; method in brief: as §1

Row | Compound | viability at 10 µM (SK-N-SH [1]) [%] | viability at 10 µM (A549 [2]) [%] | viability at 25 µM (SK-N-SH [3]) [%] | viability at 25 µM (A549 [4]) [%] | viability at 50 µM (SK-N-SH [5]) [%] | viability at 50 µM (A549 [6]) [%] | IC50 (SK-N-SH [7]) [µM] | IC50 (A549 [8]) [µM] | viability at 0.1 µM (SK-N-SH [9]) [%] | viability at 0.1 µM (A549 [10]) [%] | viability at 1 µM (SK-N-SH [11]) [%] | Activity (A549 [12]) [%] | viability at 5 µM (SK-N-SH [13]) [%] | viability at 5 µM (A549 [14]) [%]
1 | O=C1c2nc3ccccc3cc2CN1CC(O)CN1CCN(c2ccccc2)CC1 (racemic) | 78.3 | 96.5 | 73.5 | 85.5 | 70.5 | 78.7 | 65.1 | 63.2 |  |  |  |  |  | 
2 | CC(=O)O[C@H](CN1CCN(c2ccccc2)CC1)CN1Cc2cc3ccccc3nc2C1=O | 95.5 | 98.4 | 84.2 | 85.6 | 79.3 | 83.3 | 67.8 | 72.7 |  |  |  |  |  | 
3 | COc1cccc2c1C(=O)c1c(O)c3c(c(O)c1C2=O)C[C@@](O)(C(=O)CO)C[C@@H]3O[C@H]1C[C@H](N)[C@H](O)[C@H](C)O1 [DOXORUBICIN] |  |  |  |  |  |  | 19.9 |  | 72.5 | 76.6 | 60.8 | 65.33 | 51 | 33.9
4 | O=C1c2nc3ccccc3cc2CN1C[C@@H](O)CN1CCN(c2ccccc2)CC1 | 76.8 | 90.7 | 69.1 | 81.8 | 49.4 | 74.7 | 16.2 | 54.8 |  |  |  |  |  | 
